Source: PubChem BioAssay
FGF22 binding – shifts melting point of recombinant human FGF22. AID 651658. activity (Tm shift, normalised), % at 9.99 µM. Q9HCT0. recombinant FGF22 thermal shift, SYPRO orange fluorescence; percent of sucrose octasulfate shift, DMSO zero. 340,000 tested, 1.5% active;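 active = mean Tm shift, scaled 0 neutral to 100 positive control, at about 1.3% or above, every replicate too, limit read from the data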
Granule exo inh – lytic granule exocytosis inhibition; inhibition, % at 10 µM; TALL-104 LAMP-1 surface exposure, flow cytometry; cells stimulated with thapsigargin and PMA; 360,000 tested, 0.66% active;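 active = inhibition above about 55%, limit read from the data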
ABCB6 inh MLPCN – human ABCB6 transporter inhibition; K562-ABCB6 porphyrin accumulation, flow cytometry, 1 h; hits give low values; fluorescence ratio to DMSO, % at 10 µM; 360,000 tested, 0.19% active; AID 602162;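 active = fluorescence ratio to DMSO below 75%, the collection mean minus 3 SD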;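 note: signal is porphyrin accumulated inside mitochondria; lower ratio means ABCB6 inhibition with less porphyrin fluorescence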
VLA-4 inh – inhibition in a human VLA-4 binding assay; VLA-4 expressing cells, ligand binding flow cytometry; inhibition, % (about 7 µM as worked out from the volumes in the protocol); 330,000 tested, 0.2% active; in the data active = inhibition above about 50%
DAGLB inh – diacylglycerol lipase beta (human) inhibition. 340,000 tested, 0.059% active. inhibition, % at 5.17 µM. HEK293T DAGLB membrane lysate, EnzChek fluorogenic substrate; in the data active = inhibition above about 34%
MT1-MMP act inh – blocks activation of human MT1-MMP; 360,000 tested, 0.061% active; GFP/RFP ratio change, % at 20 µM; HT1080 RFP-PRO-GFP cells, GFP/RFP ratio fluorescence, overnight; percent of plate control window, DMSO zero; P50281;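 active = GFP/RFP ratio change of at least 30% with cell ATP level not reduced by more than half and red fluorescence within 50% of control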
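Material: RFP-PRO-GFP reporter HT1080 cells. Dosing: single-point 20 µM compound, 1% DMSO. Controls: DMSO and RFP-L50D-GFP cell wells. Timing: cells overnight before dosing, compound overnight, 37 °C, 5% CO2. Measure: GFP/RFP fluorescence ratio.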
Large screens that a line does not name were inactive. Only some compounds are listed: those with a hit (about 2% of all), similar ones and a draw of the others.

Cn1c(Cn2c(=O)sc3ccccc32)nnc1SCC(=O)Nc1ccc2c(c1)OCO2	FGF22 binding 44
Cc1ccc(S(=O)(=O)Nc2ccc3c(c2)C(=O)N([C@H](C)CO)C[C@@H](C)[C@@H](CN(C)S(=O)(=O)c2ccc(Cl)cc2)O3)cc1	none (no result: Granule exo inh, ABCB6 inh MLPCN, VLA-4 inh, DAGLB inh, MT1-MMP act inh)
CCOC(=O)Cn1cc(/C=C/[N+](=O)[O-])c2ccccc21	none
CCOC(=O)Cn1cnc2sc3c(c2c1=O)CCC3	none (no result: FGF22 binding)
C/C=C/c1cnc2c(c1)C(=O)N([C@@H](C)CO)C[C@H](C)[C@H](CN(C)C(=O)c1ccc3c(c1)OCO3)O2	none (no result: Granule exo inh, ABCB6 inh MLPCN, VLA-4 inh, DAGLB inh, MT1-MMP act inh)
NCCNc1ccc(C(=O)N2c3ccccc3Sc3ccccc32)cc1[N+](=O)[O-]	Granule exo inh 66
COc1ccc(Nc2nc(N3CCN(S(C)(=O)=O)CC3)nc3ccccc23)c(OC)c1	none
C[C@H]1C(=O)N(C)CCN1Cc1cn(C)nc1-c1ccc(Oc2ccccc2)cc1	FGF22 binding 44
CC(=O)N1CCN(CC(=O)Nc2ccc(Cl)c(S(=O)(=O)N(C)C)c2)CC1	none
O=C(NC(Cc1ccc(O)cc1)C(=O)O)c1ccco1 (centres undefined)	FGF22 binding 43.3
O=C(Nc1cccc(Cl)c1)N1C[C@H]2[C@@H](c3ccccc31)[C@H](CO)N2Cc1ccncc1	none (no result: Granule exo inh, ABCB6 inh MLPCN, VLA-4 inh, DAGLB inh, MT1-MMP act inh)
Cc1ccc(/C(O)=C2\C(=O)C(=O)N(C)C2c2ccc([N+](=O)[O-])cc2)cc1 (centres undefined)	none
O=C(COC(=O)c1cccnc1Cl)NCCc1ccccc1	none
O=C(N/N=C/c1ccc(OCc2cnc(Cl)s2)cc1)c1ccncc1	FGF22 binding 43
CC(=O)N1[C@@H]2c3ccc(C4=CCCC4)c(=O)n3C[C@@H]2[C@@H](CO)[C@@H]1C(=O)N1CCCCC1	none (no result: Granule exo inh, ABCB6 inh MLPCN, VLA-4 inh, DAGLB inh, MT1-MMP act inh)
CCCNC(=O)N1CC2(CCN(CC3CC3)CC2)c2c(n(C)c3cc(OC)ccc23)[C@@H]1CO	none (no result: Granule exo inh, ABCB6 inh MLPCN, VLA-4 inh, DAGLB inh, MT1-MMP act inh)
C[C@@H]1CN([C@@H](C)CO)C(=O)Cc2cc(NC(=O)Nc3ccc(F)cc3)ccc2O[C@@H]1CN(C)S(=O)(=O)c1ccc(F)cc1	none (no result: Granule exo inh, ABCB6 inh MLPCN, VLA-4 inh, DAGLB inh, MT1-MMP act inh)
C[C@H](CO)N1C[C@H](C)[C@@H](CN(C)C(=O)Nc2cccc(F)c2)OCc2ccccc2-c2c(n(C)c3ccccc23)C1=O	none (no result: Granule exo inh, ABCB6 inh MLPCN, VLA-4 inh, DAGLB inh, MT1-MMP act inh)
CCc1cc(CNC(=O)CC2C(=O)NCCN2Cc2cccc(OC)c2)on1 (centres undefined)	FGF22 binding 44
C[C@H]1CCCCO[C@H](CN(C)C(=O)Cc2ccccc2)[C@@H](C)CN([C@@H](C)CO)C(=O)c2cc(NC(=O)CCC(F)(F)F)ccc2O1	none (no result: Granule exo inh, ABCB6 inh MLPCN, VLA-4 inh, DAGLB inh, MT1-MMP act inh)
CCCCn1c(O)c(N=NC(=O)c2ccncc2)c2cc(Br)ccc21	FGF22 binding 44.4
Cc1ccc(/C=C/C(=O)O)cc1S(=O)(=O)N1CCc2ccccc2C1	FGF22 binding 43.3
COc1ccc(S(=O)(=O)Nc2ccc3c(c2)C(=O)N([C@H](C)CO)C[C@@H](C)[C@@H](CN(C)Cc2ccc4c(c2)OCO4)OCCCC[C@H](C)O3)cc1	none (no result: Granule exo inh, ABCB6 inh MLPCN, VLA-4 inh, DAGLB inh, MT1-MMP act inh)
O=C(Cn1cnc([N+](=O)[O-])n1)N/N=C/c1ccc2ccccc2c1	FGF22 binding 44
CCc1ccc(/C=N/NC(=O)c2cc(-c3cccc([N+](=O)[O-])c3)n[nH]2)cc1	Granule exo inh 76
Cc1ccc(S(=O)(=O)N[C@@H]2CC[C@H](CC(=O)NCc3ccccc3F)O[C@H]2CO)cc1	none (no result: Granule exo inh, ABCB6 inh MLPCN, VLA-4 inh, DAGLB inh, MT1-MMP act inh)
CN1/C(=C\C(=O)c2cccc(S(=O)(=O)N3CCCCC3)c2)C(C)(C)c2ccccc21	FGF22 binding 43
CC1CCc2c(sc3ncn(Cc4ccc(C(=O)O)cc4)c(=O)c23)C1 (centres undefined)	FGF22 binding 43
S=C1Nc2ccccc2CS1	none (no result: VLA-4 inh)
CC1CCCCN1C(=O)Nc1cccc(C(F)(F)F)c1 (centres undefined)	none
O=C(Cn1c(NCCO)nc2ccccc21)NCC1CCCO1 (centres undefined)	FGF22 binding 43
CCn1c(=O)cc(OCC(=O)Nc2ccc(OC)c(OC)c2)c2ccccc21	FGF22 binding 43.4
CCCNC(=O)Nc1ccc2c(c1)C(=O)N(C)[C@@H]1CC[C@@H](CC(=O)NCC3CCCCC3)O[C@H]1CO2	none (no result: Granule exo inh, ABCB6 inh MLPCN, VLA-4 inh, DAGLB inh, MT1-MMP act inh)
